Lmaj promast – inhibitors of Leishmania major promastigote growth. Leishmania major promastigotes, resazurin fluorescence viability. inhibition, % at 10 µM. 9% of 200,000 active;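 also: promastigotes grown with compound for 44 hours at 28 °C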
PfG6PD inh – PfG6PD (Plasmodium falciparum) enzyme inhibition; PfGluPho enzyme, NADPH resazurin-diaphorase fluorescence; inhibition, % at 20 µM; 0.78% of 350,000 active; AID 504690;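 active = inhibition reaching at least a set limit at 20 µM in the primary screen, cut at about 59% in these data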;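 also: 0% = DMSO wells with substrate and 100% = DMSO wells lacking glucose-6-phosphate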
Diaphorase inh – inhibits diaphorase or chemically oxidizes, flagging diaphorase assay artifacts; diaphorase resazurin-to-resorufin fluorescence, NADH, 16 min; bacterial (C. kluyveri) enzyme, not human; inhibition, % at 20 µM; 0.69% of 190,000 active; AID 1217;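 active = primary screen inhibition at 20 µM above a set limit, cut at about 50% in these data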;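 also: plate controls were DMSO with full reaction for no effect and wells lacking NADH for full effect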
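Assay system: diaphorase enzyme from Clostridium kluyveri; Input: enzyme working solution with 0.14 U/mL diaphorase; Timing: 16 min at room temperature; Technique: resorufin fluorescence, excitation 544 nm, emission 590 nm; Benchmarks: positive control minus NADH, DMSO neutral control.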
DTT redox prof – compounds producing H2O2 with reducing agent – biochemical, NIH compound library profiling, artefact control for MLSCN library redox annotation, primary screen | DTT-dependent redox cycling H2O2, phenol red/HRP absorbance; 100% = 100 µM peroxide control, 0% = buffer | activation, % at 10 µM | 0.03% of 200,000 active | AID 878;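 active = activation of at least 50% relative to the plate's high and low controls in the primary single-dose screen; inactive = activation below 50%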;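 also: compound incubated with DTT at 0.8 mM final as the reducing agent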
Diaph act CS – counter-screen for diaphorase-based assays: diaphorase activators and chemical reducers | 0.005% of 190,000 active | activation factor at 20 µM | Diaphorase/resazurin coupled assay, resorufin fluorescence, 16 min; hits give high values; 1 = vehicle wells, 0 = NADH-free wells | AID 1229;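 active = diaphorase activity raised at least twofold by the compound at 20 µM; inactive = activation factor below 2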
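System – purified diaphorase enzyme from Clostridium kluyveri · Input – enzyme 0.07 U/mL final · Also added – final NADH 0.114 mM, resazurin 0.1 mM · Measured by – fluorescence of resorufin, 544 nm excitation, 590 nm emission · Timing – 16 min enzyme reaction, ambient temperature · Measure – resorufin increase flagging diaphorase activators or reducers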
G6PDH CS – counter-screen for G6PDH assay hits: L. mesenteroides G6PDH inhibition. Purified L. mesenteroides G6PDH, diaphorase/resazurin coupled fluorescence, 45 min. inhibition, % at 5 µM. 0.12% of 200,000 active
* hit, by the source's call; · = no result shown. Only a selection was taken, and hits are over-represented in it overall. Rule as the data show it, unless noted: active = inhibition above about 50%; inactive = the rest.

SMILES	Lmaj promast	PfG6PD inh	Diaphorase inh	DTT redox prof	Diaph act CS	G6PDH CS
O=S(=O)(c1ccc(NC(=S)N/N=C/c2c3ccccc3cc3ccccc23)cc1)N1CCOCC1	95*	-3	28	0	0.7	22
CCc1ccc(CN2CCCC(CNC(=O)c3cccc(OC)c3OC)C2)cc1 (stereo not given)	·	-1	·	·	·	·
COc1ccc(-n2nc([N+](=O)[O-])c(=NCc3cccnc3)n2O)cc1	82*	-16	11	0	0.9	10
COc1cc(/C=C2\SC(=O)NC2=O)ccc1Oc1ccc([N+](=O)[O-])cc1[N+](=O)[O-]	44	9	59*	5	0.4	-8
CCOC(=O)c1ccc(NC(=O)Cc2coc3cc4c(cc23)CCC4)cc1	92*	5	27	0	0.7	8
CN(/N=C/c1ccc([N+](=O)[O-])o1)c1ccccc1	71*	34	7	0	0.9	5
COc1cccc2c1C(CO)N1C(C#N)C3CC(C(=O)O)C(C1C2)N3C (stereo not given)	·	-14	·	·	·	·
CC(=O)c1c(N2CCCC2)nc(=S)n(-c2ccccc2)c1C	2	-5	54*	0	0.5	-5
COc1ccc2c(c1)Cc1sc(NC(=O)c3cccnc3)nc1-2	55*	30	28	0	0.7	18
CC(C)Cc1cc(CN2CCCC(CO)(Cc3cccc(Cl)c3)C2)[nH]n1 (stereo not given)	68*	-11	32	-1	0.7	10
CCCCOc1ccc(C(O)C(CN2CCCCC2)c2ccccc2)cc1 (stereo not given)	70*	13	1	0	1	2
Cc1ccc(NC(=O)CCC(=O)N/N=C/c2ccc([N+](=O)[O-])o2)cc1C	·	11	·	·	·	·
Fc1ccc(-c2cc3nc(-c4ccccc4)cc(N4CCN(CCN5CCOCC5)CC4)n3n2)cc1	77*	40	29	1	0.7	2
CCN1C(=O)C(CC(=O)Nc2ccc(OC)cc2)N(Cc2ccc3c(c2)OCO3)C1=S (stereo not given)	48	3	11	0	0.9	4
O=Nc1ccc(NOC(=O)c2ccccc2Br)cc1	73*	-15	2	1	1	-2
CC(=O)Nc1cccc(NC(=O)C(C)N2c3cccc4cccc(c34)S2(=O)=O)c1 (stereo not given)	·	8	·	·	·	·
OCCC1CN(Cc2nc3c(s2)CCCC3)CCN1CCc1ccccc1 (stereo not given)	76*	6	-8	-1	1.1	19
CCOC(=O)C1=C(C)NC(=S)NC1c1ccc(OC(=O)c2ccco2)cc1 (stereo not given)	22	9	21	-1	0.8	5
CCOC(=O)C(=O)NNc1ccccc1C	72*	0	14	0	0.9	0
COc1cc(/C=C2/C(=O)NN(c3ccc(Cl)cc3)C2=O)ccc1OC(=O)c1ccco1	52*	-11	17	1	0.8	0
CCCCN(C)C(=O)C1CCN(C/C(C)=C/c2ccccc2)CC1	25	4	19	-1	0.8	2
CC(C)(Cc1ccccc1)/[N+]([O-])=C\c1ccc(C(F)(F)F)cc1	·	8	·	·	·	·
Cc1ccc2c(c1)cc(CN(Cc1cccs1)C(=O)c1ccco1)c1nnnn12	37	-4	29	0	0.7	-2
CCOC(=O)COc1coc(CN2CCN(c3ccc(F)cc3)CC2)cc1=O	·	10	·	·	·	·
COc1ccc(Nc2cccc(Cl)c2)c(C(=O)O)c1	51*	-9	6	0	0.9	13
SMILES	Lmaj promast	PfG6PD inh	Diaphorase inh	DTT redox prof	Diaph act CS	G6PDH CS
Cc1c(NC(=O)C(C)OC(=O)c2sc3ccccc3c2Cl)c(=O)n(-c2ccccc2)n1C (stereo not given)	-2	-6	6	0	0.9	5
COc1ccc(N2C(=O)CC2(C#N)c2ccc(OCc3ccccc3)cc2)cc1 (stereo not given)	68*	-8	17	0	0.8	4
CN(CCOc1cccc(C(F)(F)F)c1)Cc1ccccc1	-3	17	18	0	0.8	4
O=C(NCc1ccccn1)C1CCN(C(=O)c2cc3sccc3n2Cc2ccc(F)cc2)CC1	9	2	3	-1	1	2
CCn1c(SCC(=O)Nc2ccc3c(c2)n(C)c(=O)n3C)nnc1-c1ccncc1	·	8	·	·	·	·
COc1ccc(NC(=O)/C(=C\c2ccncc2)NC(=O)c2ccccc2)cc1	-4	7	2	0	1	5
Cc1onc(-c2ccccc2)c1C(=O)N/N=C/c1ccco1	·	14	·	·	·	·
N#C/C(=C\c1c(N2CCCCC2)nc2ccccn2c1=O)C(=O)NCc1ccco1	83*	-15	8	0	0.9	10
CCCCOCCCNC(=S)Nc1ccc(S(=O)(=O)N2CCOCC2)cc1	·	-4	·	·	·	·
S=c1[nH]nc(-c2ccncc2)n1/N=C/C(Cl)=C\c1ccccc1	53*	19	35	0	0.7	7
CC1Cc2ccccc2N1CC(=O)Nc1ccc(N2CCOCC2)cc1 (stereo not given)	3	-12	5	-1	0.9	3
C[C@H](CO)N1C[C@H](C)[C@H](CN(C)C(=O)Nc2ccc(C(F)(F)F)cc2)Oc2ncc(Br)cc2C1=O	·	8	·	·	·	·
CCN(CCO)c1ncnc2c1sc1nc(C(C)C)c3c(c12)CC(C)(C)OC3	16	49	63*	0	0.4	7
CCN1CCN(CCNC(=O)c2ccc(/C=C3\Sc4ccccc4N(Cc4ccccc4F)C3=O)cc2)CC1	100*	-15	-65	0	1.6	-2
O=C(O)CCNC(=O)C12CC3CC(CC(C3)C1)C2	14	4	0	-1	1	3
CNc1ccccc1C(=O)OCC(=O)N1CCc2ccccc2C1	·	4	·	·	·	·
CCOC(=O)c1ccc(NC(=O)c2cc(OC)c(OC)c(OC)c2Br)cc1	74*	10	18	0	0.8	-4
CC(CCc1ccccc1)NC(=S)NC(=O)c1ccco1 (stereo not given)	7	16	3	-1	1	-3
Cc1cc(Cl)c(S(=O)(=O)N2CCSCC2)cc1OCC(=O)NC1CCCCC1	25	6	18	1	0.8	9
CO/N=C/C=C1/N(C)c2ccccc2C1(C)C	2	-8	-9	0	1.1	8
CCN1CCN(CCOc2ccc(Cl)cc2)CC1	78*	-10	-5	0	1.1	10
COc1ccc2cc(C(=O)NCCCN3CCCC3=O)[nH]c2c1	·	0	·	·	·	·
CSc1cccc(NC(=S)N2CCC(N(C)C(C)C)CC2)c1	62*	5	-12	-2	1.1	3
COc1cc(/C=N/NC(=O)c2cc(-c3cccc(OC(C)C)c3)nc3ccccc23)ccc1O	·	40	·	·	·	·

Bioassay records as filed in PubChem.
